Source: ChEMBL document CHEMBL3600364, “Modification of N-(6-(2-methoxy-3-(4-fluorophenylsulfonamido)pyridin-5-yl)-[1,2,4]triazolo[1,5-a]pyridin-2-yl)acetamide as PI3Ks inhibitor by replacement of the acetamide group with alkylurea” (Bioorg Med Chem, 2015)

Tests used:
[1] = test system: U-87 MG; assay: Cytotoxicity against human U87MG cells after 72 hrs by MTT assay; assay type: functional, cell-based, U-87MG ATCC
Summary of the method: (§1)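 Cells (1500–4000/well) were plated for 24 h, then exposed to serial concentrations for 72 h at 1% DMSO final. MTT was added for 4 h, formazan dissolved in DMSO, and OD read at 490 nm. IC50 (μM) came from three experiments run in triplicate.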

[2] = test system: MCF7; assay: Cytotoxicity against human MCF7 cells after 72 hrs by MTT assay; assay type: functional, cell-based; conditions: MCF7, 72 h; summary of the method: as §1
[3] = test system: HCT-116; assay: Cytotoxicity against human HCT116 cells after 72 hrs by MTT assay; assay type: functional, cell-based; conditions: HCT-116, 72 h; summary of the method: as §1
[4] = biological target: T1, Phosphatidylinositol 4,5-bisphosphate 3-kinase catalytic subunit alpha isoform (Homo sapiens, UniProt P42336); assay: Inhibition of PI3Kalpha (unknown origin) assessed as reduction of ATP level after 40 mins by luciferase based luminescence assay
T1 sequence (P42336 whole entry, canonical isoform): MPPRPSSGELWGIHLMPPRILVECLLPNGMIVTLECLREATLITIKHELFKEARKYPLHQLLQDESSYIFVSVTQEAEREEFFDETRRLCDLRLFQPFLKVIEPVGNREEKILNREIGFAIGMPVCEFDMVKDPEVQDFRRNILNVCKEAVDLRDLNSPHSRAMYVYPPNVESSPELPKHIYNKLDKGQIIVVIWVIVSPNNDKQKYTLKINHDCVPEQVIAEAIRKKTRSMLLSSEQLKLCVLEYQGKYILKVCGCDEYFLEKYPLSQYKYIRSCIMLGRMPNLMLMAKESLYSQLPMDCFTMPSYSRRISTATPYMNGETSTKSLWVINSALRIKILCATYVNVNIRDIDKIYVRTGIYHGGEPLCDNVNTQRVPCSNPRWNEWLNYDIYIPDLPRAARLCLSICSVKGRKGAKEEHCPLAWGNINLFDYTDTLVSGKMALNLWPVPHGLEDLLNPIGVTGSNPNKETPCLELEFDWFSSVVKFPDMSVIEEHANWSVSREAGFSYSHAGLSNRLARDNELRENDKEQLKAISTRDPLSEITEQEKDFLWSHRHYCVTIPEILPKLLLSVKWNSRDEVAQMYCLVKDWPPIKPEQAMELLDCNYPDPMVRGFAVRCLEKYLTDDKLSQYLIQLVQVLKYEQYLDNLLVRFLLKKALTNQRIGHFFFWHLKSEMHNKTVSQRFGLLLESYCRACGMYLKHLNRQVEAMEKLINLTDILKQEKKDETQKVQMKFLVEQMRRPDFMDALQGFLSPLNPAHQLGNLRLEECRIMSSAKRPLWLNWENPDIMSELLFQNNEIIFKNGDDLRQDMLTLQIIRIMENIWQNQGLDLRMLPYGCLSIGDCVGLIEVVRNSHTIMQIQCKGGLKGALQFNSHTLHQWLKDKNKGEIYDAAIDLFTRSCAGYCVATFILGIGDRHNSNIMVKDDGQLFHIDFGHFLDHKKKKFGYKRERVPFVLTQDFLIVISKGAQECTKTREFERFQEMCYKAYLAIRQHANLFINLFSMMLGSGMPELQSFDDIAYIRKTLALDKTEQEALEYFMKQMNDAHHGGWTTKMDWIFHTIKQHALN

[5] = biological target: T2, Phosphatidylinositol 4,5-bisphosphate 3-kinase catalytic subunit delta isoform (Homo sapiens, UniProt O00329); assay: Inhibition of PI3Kdelta (unknown origin) assessed as reduction of ATP level after 40 mins by luciferase based luminescence assay
T2 sequence (O00329 whole entry): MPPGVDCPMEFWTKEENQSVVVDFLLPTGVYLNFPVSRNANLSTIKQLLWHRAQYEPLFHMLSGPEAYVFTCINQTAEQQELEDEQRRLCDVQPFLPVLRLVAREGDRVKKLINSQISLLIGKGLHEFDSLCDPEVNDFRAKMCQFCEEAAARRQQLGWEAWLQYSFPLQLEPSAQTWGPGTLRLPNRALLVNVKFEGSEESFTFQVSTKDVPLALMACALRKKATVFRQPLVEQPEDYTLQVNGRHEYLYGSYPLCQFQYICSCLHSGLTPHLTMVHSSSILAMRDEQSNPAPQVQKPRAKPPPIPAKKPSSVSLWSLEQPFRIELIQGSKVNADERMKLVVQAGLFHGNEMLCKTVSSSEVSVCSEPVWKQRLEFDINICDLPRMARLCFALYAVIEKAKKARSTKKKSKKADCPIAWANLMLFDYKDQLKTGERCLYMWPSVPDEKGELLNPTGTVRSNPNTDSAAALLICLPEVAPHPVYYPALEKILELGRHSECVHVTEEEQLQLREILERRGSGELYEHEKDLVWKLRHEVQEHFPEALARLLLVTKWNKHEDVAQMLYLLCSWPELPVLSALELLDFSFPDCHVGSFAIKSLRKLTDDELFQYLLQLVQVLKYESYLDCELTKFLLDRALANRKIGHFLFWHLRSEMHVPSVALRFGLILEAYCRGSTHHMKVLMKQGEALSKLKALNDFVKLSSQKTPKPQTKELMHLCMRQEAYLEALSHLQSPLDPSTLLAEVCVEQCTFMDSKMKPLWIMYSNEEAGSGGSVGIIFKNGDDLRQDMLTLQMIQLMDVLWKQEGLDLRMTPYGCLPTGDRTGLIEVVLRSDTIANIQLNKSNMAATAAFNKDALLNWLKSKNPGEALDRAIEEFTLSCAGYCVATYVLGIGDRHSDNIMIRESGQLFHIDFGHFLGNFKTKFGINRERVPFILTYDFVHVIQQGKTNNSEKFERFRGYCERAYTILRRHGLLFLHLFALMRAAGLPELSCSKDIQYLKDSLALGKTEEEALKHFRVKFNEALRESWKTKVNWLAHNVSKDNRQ
Summary of the method: (§2)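 Each enzyme was tested separately: PI3Kα (p110α/p85α), β (p110β/p85α), γ (p110γ/PIK3R5), δ (p110δ/p85α) or mTOR, with L-α-phosphatidylinositol substrate. […] was measured by luciferase luminescence. Inhibition was normalized to no-compound and no-enzyme controls, and IC50 obtained from dose-response fits.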

[6] = test system: HCT-116; assay: Ratio of BEZ235 IC50 to compound IC50 for human HCT116 cells; assay type: functional
[7] = test system: A549; assay: Cytotoxicity against human A549 cells after 72 hrs by MTT assay; assay type: functional, cell-based; conditions: A549, 72 h; summary of the method: as §1
[8] = Acute toxicity in po dosed mouse; assay type: organism-based; conditions: in vivo
Summary of the method: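 Mouse acute oral toxicity (20.1 ± 1.9 g) by up-and-down procedure per OECD guideline 425. Compound dissolved in NMP, diluted with PEG400 and H2O (NMP/PEG400/H2O 1:8:1 v/v), given orally. Starting dose 50 mg/kg or 100 mg/kg depending on compound, slope factor sigma 0.12. Dosing stopped per AOT425StatPgm stopping rules.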

[9] = Ratio of compound LD50 to compound B LD50 for po dosed mouse; assay type: ADME, organism-based; conditions: in vivo
[10] = biological target: T1, Phosphatidylinositol 4,5-bisphosphate 3-kinase catalytic subunit alpha isoform; assay: Ratio of BEZ235 IC50 to compound IC50 for PI3Kalpha (unknown origin) assessed as reduction of ATP level after 40 mins by luciferase based luminescence assay
[11] = biological target: Serine/threonine-protein kinase mTOR (Homo sapiens, UniProt P42345); assay: Inhibition of mTOR (unknown origin) assessed as reduction of ATP level after 40 mins by luciferase based luminescence assay; summary of the method: as §2
[12] = test system: Mus musculus; assay: Toxicity in mouse S180 cells xenografted in mouse assessed as change in body weight at 5 to 30 mg/kg, po qd for 8 days; assay type: organism-based, CCRF S-180; conditions: in vivo, 192 h
Summary of the method: (§3)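 Mice (20.3 ± 1.6 g) were given 3×10^6 S180 cells subcutaneously in the flank and randomized the next day into groups of 8. Dosing was oral, once daily for 8 days, in NMP/PEG400/H₂O (1:6:3), with a solvent-only group as control. Body weight was recorded daily. On day 9, tumors were excised and weighed, and tumor-weight inhibitory ratio was calculated.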

[13] = test system: CCRF S-180; assay: Antitumor activity against mouse S180 cells xenografted in mouse assessed as inhibition of tumor growth at 30 mg/kg, po […] for 8 days relative to control; assay type: functional; conditions: CCRF S-180, po, 192 h, read-out: GI; summary of the method: as §3
[14] = test system: CCRF S-180; assay: Antitumor activity against mouse S180 cells xenografted in mouse assessed as inhibition of tumor growth at 5 mg/kg, po […] for 8 days relative to control; assay type: functional; conditions: CCRF S-180, po, 192 h, read-out: GI; summary of the method: as §3
[15] = test system: CCRF S-180; assay: Antitumor activity against mouse S180 cells xenografted in mouse assessed as inhibition of tumor growth at 10 mg/kg, po […] for 8 days relative to control; assay type: functional; conditions: CCRF S-180, po, 192 h, read-out: GI; summary of the method: as §3

Structure (SMILES)	IC50 [1] [nM]	IC50 [2] [nM]	IC50 [3] [nM]	IC50 [7] [nM]	other results
COc1ncc(-c2ccc3nc(NC(=O)NC4CC4)nn3c2)cc1NS(=O)(=O)c1ccc(F)cc1	540	300	90	210	IC50 [4]: 7 nM; IC50 [5]: 16 nM; Ratio IC50 [6]: 3; LD50 [8]: 118 mg/kg; selectivity ratio [9]: 4; Ratio IC50 [10]: 8; IC50 [11]: 275 nM
COc1ncc(-c2ccc3nc(NC(=O)NCCN4CCCCC4)nn3c2)cc1NS(=O)(=O)c1ccc(F)cc1	1080	200	150	610	–
COc1ncc(-c2ccc3nc(NC(=O)NCCN4CCCC4)nn3c2)cc1NS(=O)(=O)c1ccc(F)cc1	1120	380	230	960	–
COc1ncc(-c2ccc3nc(NC(=O)NCC(=O)N4CCCC4)nn3c2)cc1NS(=O)(=O)c1ccc(F)cc1	1000	2130	140	2190	–
COc1ncc(-c2ccc3nc(NC(=O)N(C)C)nn3c2)cc1NS(=O)(=O)c1ccc(F)cc1	1780	1560	760	1190	–
CNC(=O)Nc1nc2ccc(-c3cnc(OC)c(NS(=O)(=O)c4ccc(F)cc4)c3)cn2n1	640	250	180	230	–
COc1ncc(-c2ccc3nc(NC(=O)NCCN4CCOCC4)nn3c2)cc1NS(=O)(=O)c1ccc(F)cc1	560	210	130	420	–
COc1ncc(-c2ccc3nc(NC(C)=O)nn3c2)cc1NS(=O)(=O)c1ccc(F)cc1	–	–	–	–	LD50 [8]: 28 mg/kg
CCN(CC)CCNC(=O)Nc1nc2ccc(-c3cnc(OC)c(NS(=O)(=O)c4ccc(F)cc4)c3)cn2n1	720	370	180	760	IC50 [4]: 14 nM; IC50 [5]: 12 nM; Activity [12]: Non-toxic; inhibition in vivo at 30 mg/kg [13]: 53.6%; LD50 [8]: 513 mg/kg; inhibition in vivo at 5 mg/kg [14]: 37.3%; inhibition in vivo at 10 mg/kg [15]: 49%; selectivity ratio [9]: 18; Ratio IC50 [10]: 3; IC50 [11]: 123 nM
CCN(CC)CCNC(=O)Nc1nc2ccc(-c3cnc(OC)c(NS(=O)(=O)c4ccc(Cl)cc4)c3)cn2n1	760	680	120	680	–
COc1ncc(-c2ccc3nc(NC(=O)NCC(=O)N4CCOCC4)nn3c2)cc1NS(=O)(=O)c1ccc(F)cc1	3260	630	490	2570	–
CCN(CC)CCNC(=O)Nc1nc2ccc(-c3cnc(OC)c(NS(=O)(=O)c4ccc(C)cc4)c3)cn2n1	670	410	170	730	–
CCN(CC)CCNC(=O)Nc1nc2ccc(-c3cnc(OC)c(NS(=O)(=O)c4ccc(F)cc4F)c3)cn2n1	1060	740	140	980	–
COc1ncc(-c2ccc3nc(NC(=O)NCCN4CCN(C)CC4)nn3c2)cc1NS(=O)(=O)c1ccc(F)cc1	760	500	260	1050	–
CCCNC(=O)Nc1nc2ccc(-c3cnc(OC)c(NS(=O)(=O)c4ccc(F)cc4)c3)cn2n1	420	360	150	220	LD50 [8]: 156 mg/kg; selectivity ratio [9]: 5
COc1ncc(-c2ccc3nc(NC(=O)N4CCCC4)nn3c2)cc1NS(=O)(=O)c1ccc(F)cc1	1690	1660	1290	3570	–
COc1ncc(-c2ccc3nc(NC(=O)NCCN(C)C)nn3c2)cc1NS(=O)(=O)c1ccc(F)cc1	980	560	220	800	–
COc1ncc(-c2ccc3nc(NC(=O)NCC(=O)N4CCCCC4)nn3c2)cc1NS(=O)(=O)c1ccc(F)cc1	740	570	130	2060	–
Cn1c(=O)n(-c2ccc(C(C)(C)C#N)cc2)c2c3cc(-c4cnc5ccccc5c4)ccc3ncc21 [DACTOLISIB]	770	260	290	280	–
